According to article PMC8548355 (Medicinal Chemistry Research, 2021):
Converted amounts (≈) assume the structure as drawn.

Legend:
E. coli ATCC 25922 = assay: MIC by broth microdilution against E. coli ATCC 25922; assay type: cell-based; settings: Escherichia coli, ATCC25922, read-out: MIC against E. coli ATCC 25922
S. aureus ATCC 29213 [1] = assay: MIC by broth microdilution against S. aureus ATCC 29213; assay type: cell-based, Staphylococcus aureus; settings: Staphylococcus aureus, ATCC29213, read-out: MIC against S. aureus ATCC 29213, broth microdilution, 37 °C, 16–18 h
K. pneumoniae BAA 1705 = assay: MIC by broth microdilution against K. pneumoniae BAA 1705; assay type: cell-based; settings: Klebsiella pneumoniae, BAA1705, read-out: MIC against K. pneumoniae BAA 1705
A. baumannii BAA 1605 = assay: MIC by broth microdilution against A. baumannii BAA 1605; assay type: cell-based; settings: Acinetobacter baumannii, BAA1605, read-out: MIC against A. baumannii BAA 1605
Vero cells (ATCC CCL-81) = assay: Cell cytotoxicity assay; assay type: cell-based; settings: CC50 Vero cells / MIC S. aureus ATCC 29213
MRSA NRS 10100 = assay: MIC against clinical MRSA isolate NRS 10100; assay type: cell-based; settings: Staphylococcus aureus, MRSA|NRS10100, read-out: MIC against MRSA NRS 10100
MRSA NRS 10119 = assay: MIC against clinical MRSA isolate NRS 10119; assay type: cell-based; settings: Staphylococcus aureus, MRSA|NRS10119, read-out: MIC against MRSA NRS 10119
MRSA NRS 10129 = assay: MIC against clinical MRSA isolate NRS 10129; assay type: cell-based; settings: Staphylococcus aureus, MRSA|NRS10129, read-out: MIC against MRSA NRS 10129
MRSA NRS 10186 = assay: MIC against clinical MRSA isolate NRS 10186; assay type: cell-based; settings: Staphylococcus aureus, MRSA|NRS10186, read-out: MIC against MRSA NRS 10186
MRSA NRS 10191 = assay: MIC against clinical MRSA isolate NRS 10191; assay type: cell-based; settings: Staphylococcus aureus, MRSA|NRS10191, read-out: MIC against MRSA NRS 10191
MRSA NRS 10192 = assay: MIC against clinical MRSA isolate NRS 10192; assay type: cell-based; settings: Staphylococcus aureus, MRSA|NRS10192, read-out: MIC against MRSA NRS 10192
MRSA NRS 10193 = assay: MIC against clinical MRSA isolate NRS 10193; assay type: cell-based; settings: Staphylococcus aureus, MRSA|NRS10193, read-out: MIC against MRSA NRS 10193
MRSA NRS 10194 = assay: MIC against clinical MRSA isolate NRS 10194; assay type: cell-based; settings: Staphylococcus aureus, MRSA|NRS10194, read-out: MIC against MRSA NRS 10194
MRSA NRS 10198 = assay: MIC against clinical MRSA isolate NRS 10198; assay type: cell-based; settings: Staphylococcus aureus, MRSA|NRS10198, read-out: MIC against MRSA NRS 10198
VRSA VRS 1 = assay: MIC against clinical VRSA isolate VRS 1; assay type: cell-based; settings: Staphylococcus aureus, read-out: MIC against VRSA VRS 1
VRSA VRS 4 = assay: MIC against clinical VRSA isolate VRS 4; assay type: cell-based; settings: Staphylococcus aureus, read-out: MIC against VRSA VRS 4
VRSA VRS 12 = assay: MIC against clinical VRSA isolate VRS 12; assay type: cell-based; settings: Staphylococcus aureus, read-out: MIC against VRSA VRS 12
[2] = system: clinical MDR S. aureus isolates (MRSA and VRSA); assay: MIC against clinical MDR S. aureus isolates, whole panel; assay type: cell-based, Staphylococcus aureus; settings: nine MRSA and three VRSA strains
S. aureus ATCC 29213 [3] = assay: Drug interaction of 22 with FDA-approved drugs, checkerboard method; assay type: cell-based, Staphylococcus aureus; settings: for MIC: Staphylococcus aureus, ATCC29213, 24 h, read-out: MIC (drug alone); for MIC of drug in the presence of “22” “B”: S. aureus ATCC 29213, checkerboard, in combination with 22; for Inference (drug interaction): combination of 22 with the drug, S. aureus ATCC 29213
S. aureus ATCC 29213 [4] = assay: Time–kill kinetics; assay type: cell-based, Staphylococcus aureus; settings: 24 h; for cfu reduction in time–kill kinetics: 10× MIC
Method in brief: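 Bacteria diluted to ~10^6 cfu/mL and exposed to test compound at 1× and 10× MIC, with controls, at 37 °C for 24 h. Samples taken at 1, 6 and 24 h, serially diluted ten-fold in PBS, and spread on MHA. Plates incubated at 37 °C for 24 h and colonies counted. Surviving cfu/mL plotted against time with and without compound.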

[5] = system: S. aureus ATCC 29213 pre-formed biofilm; assay: Activity against pre-formed S. aureus biofilm; assay type: cell-based, Staphylococcus aureus; settings: 10× MIC, 24 h treatment, S. aureus ATCC 29213, compared to comparators
Method in brief: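 Overnight culture in 1% TSB, shaken at 180 RPM at 37 °C, diluted 1:100 in fresh TSB. Biofilm grown statically for 48 h at 37 °C under an adhesive foil lid for low oxygen. Planktonic cells removed with three PBS (pH 7.4) rinses. Refilled with TSB containing test compound, 24 h at 37 °C. Washed, heat-fixed at 60 °C for 1 h, stained with 0.06% crystal violet for 10 min, eluted with 30% acetic acid, absorbance read at 600 nm.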

S. aureus = settings: similar activity to 20–23; cited from earlier work

Compound	MIC (E. coli ATCC 25922)	MIC (S. aureus ATCC 29213 [1])	MIC (K. pneumoniae BAA 1705)	MIC (A. baumannii BAA 1605)	Selectivity index with respect to S. aureus ATCC 29213 (SI) (Vero cells (ATCC CCL-81))	MIC (MRSA NRS 10100)	MIC (MRSA NRS 10119)	MIC (MRSA NRS 10129)	MIC (MRSA NRS 10186)	MIC (MRSA NRS 10191)	MIC (MRSA NRS 10192)	MIC (MRSA NRS 10193)	MIC (MRSA NRS 10194)	MIC (MRSA NRS 10198)	MIC (VRSA VRS 1)	MIC (VRSA VRS 4)	MIC (VRSA VRS 12)	MIC (S. aureus ATCC 29213 [3])	also measured
O=C(Nc1ccc(Br)c(C(F)(F)F)c1)c1ccccc1O [Compound 21, N-(4ʹ-bromo-3ʹ-(trifluoromethyl)phenyl)-2-hydroxybenzamide]	> 64 µg/mL	0.5 µg/mL (≈ 1.39 µM)	> 64 µg/mL	> 64 µg/mL	<10	–	–	–	–	–	–	–	–	–	–	–	–	–	–
O=C(Nc1ccc(Br)c(C(F)(F)F)c1)c1cc(Cl)ccc1O [Compound 22, 5-Chloro-N-(4ʹ-bromo-3ʹ-(trifluoromethyl)phenyl)-2-hydroxybenzamide]	> 64 µg/mL	0.25 µg/mL (≈ 0.634 µM)	> 64 µg/mL	> 64 µg/mL	–	0.0625 µg/mL (≈ 0.158 µM)	0.0312 µg/mL (≈ 0.0791 µM)	0.0625 µg/mL (≈ 0.158 µM)	0.0625 µg/mL (≈ 0.158 µM)	0.0625 µg/mL (≈ 0.158 µM)	0.0312 µg/mL (≈ 0.0791 µM)	0.0625 µg/mL (≈ 0.158 µM)	0.0625 µg/mL (≈ 0.158 µM)	0.0625 µg/mL (≈ 0.158 µM)	0.0312 µg/mL (≈ 0.0791 µM)	0.0625 µg/mL (≈ 0.158 µM)	0.0625 µg/mL (≈ 0.158 µM)	0.5 µg/mL	MIC against MRSA and VRSA isolates (range over the panel) [2]: 0.031 to 0.062 µg/mL; Type of killing in time–kill kinetics (in words) (S. aureus ATCC 29213 [4]; 1× and 10× MIC): concentration-dependent bactericidal activity; cfu reduction in time–kill kinetics (S. aureus ATCC 29213 [4]): ~ 8 log10 cfu/mL; Reduction in pre-formed biofilm [5]: more significant reduction (P < 0.0005)
O=C(Nc1cccc(C(F)(F)F)c1)c1cc(Cl)ccc1O [Compound 23, 5-Chloro-N-(3ʹ-(trifluoromethyl)phenyl)-2-hydroxybenzamide]	> 64 µg/mL	0.5 µg/mL (≈ 1.58 µM)	> 64 µg/mL	> 64 µg/mL	<10	–	–	–	–	–	–	–	–	–	–	–	–	–	–
O=C(Nc1ccc(Br)cc1)c1cc(Cl)ccc1O [Compound 25, 5-Chloro-N-(4ʹ-bromophenyl)-2-hydroxybenzamide]	> 64 µg/mL	0.5 µg/mL (≈ 1.53 µM)	> 64 µg/mL	> 64 µg/mL	–	0.5 µg/mL (≈ 1.53 µM)	0.25 µg/mL (≈ 0.766 µM)	0.5 µg/mL (≈ 1.53 µM)	0.5 µg/mL (≈ 1.53 µM)	0.5 µg/mL (≈ 1.53 µM)	0.5 µg/mL (≈ 1.53 µM)	0.5 µg/mL (≈ 1.53 µM)	0.5 µg/mL (≈ 1.53 µM)	0.5 µg/mL (≈ 1.53 µM)	0.5 µg/mL (≈ 1.53 µM)	0.5 µg/mL (≈ 1.53 µM)	0.5 µg/mL (≈ 1.53 µM)	–	MIC against MRSA and VRSA isolates (range over the panel) [2]: 0.25 to 0.5 µg/mL
O=C(Nc1cc(C(F)(F)F)cc(C(F)(F)F)c1)c1cc(Cl)ccc1O [IMD0354, N-[3,5-Bis(trifluoromethyl)phenyl]-5-chloro-2-hydroxybenzamide]	–	–	–	–	–	–	–	–	–	–	–	–	–	–	–	–	–	–	MIC (reported) (S. aureus): 0.25 µg/mL (≈ 0.652 µM)
C[C@H]1COc2c(N3CCN(C)CC3)c(F)cc3c(=O)c(C(=O)O)cn1c23 [Levofloxacin, reference compound]	0.0156 µg/mL (≈ 0.0432 µM)	0.25 µg/mL (≈ 0.692 µM)	64 µg/mL (≈ 177 µM)	8 µg/mL (≈ 22.1 µM)	>400	0.25 µg/mL (≈ 0.692 µM)	16 µg/mL (≈ 44.3 µM)	0.25 µg/mL (≈ 0.692 µM)	8 µg/mL (≈ 22.1 µM)	16 µg/mL (≈ 44.3 µM)	8 µg/mL (≈ 22.1 µM)	32 µg/mL (≈ 88.6 µM)	0.125 µg/mL (≈ 0.346 µM)	32 µg/mL (≈ 88.6 µM)	64 µg/mL (≈ 177 µM)	> 64 µg/mL	32 µg/mL (≈ 88.6 µM)	0.25 µg/mL	MIC of drug in the presence of “22” “B” (S. aureus ATCC 29213 [3]): 0.25 µg/mL; Inference (drug interaction) (S. aureus ATCC 29213 [3]): No interaction
CN[C@H](CC(C)C)C(=O)N[C@H]1C(=O)N[C@@H](CC(N)=O)C(=O)N[C@H]2C(=O)N[C@H]3C(=O)N[C@H](C(=O)N[C@H](C(=O)O)c4cc(O)cc(O)c4-c4cc3ccc4O)[C@H](O)c3ccc(c(Cl)c3)Oc3cc2cc(c3O[C@@H]2O[C@H](CO)[C@@H](O)[C@H](O)[C@H]2O[C@H]2C[C@](C)(N)[C@H](O)[C@H](C)O2)Oc2ccc(cc2Cl)[C@H]1O [Vancomycin, reference compound]	–	–	–	–	–	2 µg/mL (≈ 1.38 µM)	2 µg/mL (≈ 1.38 µM)	1 µg/mL (≈ 0.69 µM)	1 µg/mL (≈ 0.69 µM)	2 µg/mL (≈ 1.38 µM)	2 µg/mL (≈ 1.38 µM)	2 µg/mL (≈ 1.38 µM)	1 µg/mL (≈ 0.69 µM)	2 µg/mL (≈ 1.38 µM)	> 64 µg/mL	> 64 µg/mL	> 64 µg/mL	1 µg/mL	MIC of drug in the presence of “22” “B” (S. aureus ATCC 29213 [3]): 0.5 µg/mL; Inference (drug interaction) (S. aureus ATCC 29213 [3]): No interaction; cfu reduction in time–kill kinetics (S. aureus ATCC 29213 [4]): ~ 9 log10 cfu/mL
